Assay results pooled from the literature.
Compare with care: the assays were run in different laboratories.
CA9: Carbonic anhydrase 9 (CA9, Homo sapiens, UniProt Q16790)
Melanocortin receptor 5: Melanocortin receptor 5 (Mus musculus, UniProt P41149)
gyrB: DNA gyrase subunit B (gyrB, Escherichia coli, UniProt P0AES6)
PKN1: Serine/threonine-protein kinase N1 (PKN1, Homo sapiens, UniProt Q16512)
Adora1: Adenosine receptor A1 (Adora1, Rattus norvegicus, UniProt P25099)

Compound | target | test | setting | quantity | value
NS(=O)(=O)c1cccc(NC(=O)CCN2CCC(c3cccc4[nH]ccc34)CC2)c1 | CA9 | enzyme activity, inhibitor |  | IC50 | 11000 nM
N=C(N)NCCC[C@H](NC(=O)[C@H](CC(=O)O)NC(=O)[C@H](Cc1c[nH]c2ccccc12)NC(=O)[C@H](CCCNC(=N)N)NC(=O)[C@@H](N)Cc1ccccc1)C(=O)N[C@@H](Cc1ccccc1)C(=O)O | Melanocortin receptor 5 | reporter gene, agonist |  | EC50 | 6730 nM
COc1ccc(-c2nsc(NC(=O)[C@@H]3C[C@H]3C)c2C)cc1 | Metabotropic glutamate receptor 1 (GRM1, Homo sapiens, UniProt Q13255) | calcium signal, agonist |  | EC50 | > 25000 nM
CSCC[C@H](NC(=O)[C@@H](NC(=O)[C@@H](N)Cc1ccc(O)cc1)C(C)C)C(=O)NCC(=O)N[C@@H](Cc1c[nH]cn1)C(=O)N[C@@H](Cc1ccccc1)C(=O)N[C@@H](CCCNC(=N)N)C(=O)N[C@@H](Cc1c[nH]c2ccccc12)C(=O)N[C@@H](CC(=O)O)C(=O)N[C@@H](CCCNC(=N)N)C(=O)O | Melanocortin receptor 5 | reporter gene, agonist |  | EC50 | 62 nM
O=C(O)c1ccc(NC(=O)c2cc3ccccc3[nH]c2=O)cc1 | gyrB | binding, ITC |  | Kd | 730 nM
CN(c1ccccc1CNc1nc(Nc2ccc3c(c2)CC(=O)N3)ncc1C(F)(F)F)S(C)(=O)=O | PKN1 | enzyme activity, inhibitor |  | IC50 | 129 nM
NS(=O)(=O)c1cc(C(=O)Nc2ccc(NC(=O)CCN3CCCCC3)cc2)ccc1Cl | CA9 | enzyme activity, inhibitor |  | IC50 | 160 nM
CCCN1CCCn2c1nc1c2c(=O)n(C)c(=O)n1C | Adora1 | ligand displacement, radioligand | cell membranes | Ki | 3870 nM
Cc1nn(-c2ccccc2)c(C)c1C1COCCN1C(=O)c1ccc(Cl)c(S(N)(=O)=O)c1 (centres unmarked) | CA9 | enzyme activity, inhibitor |  | IC50 | 155 nM
CCC(C)N1CCCn2c1nc1c2c(=O)n(C)c(=O)n1C (centres unmarked) | Adora1 | ligand displacement, radioligand | cell membranes | Ki | ≥ 25000 nM
NS(=O)(=O)c1ccc(C(=O)N2CCCC(CNc3ccc(Cl)cc3)C2)cc1Cl (centres unmarked) | CA9 | enzyme activity, inhibitor |  | IC50 | 206 nM
N=C(N)NCCC[C@H](NC(=O)[C@@H](N)CC(=O)O)C(=O)N[C@@H](Cc1ccccc1)C(=O)O | Melanocortin receptor 5 | reporter gene, agonist |  | EC50 | > 100000 nM
CC(NC(=O)C(C)N1CCN(C(=O)c2cccc(O)c2)CC1)c1ccc(S(N)(=O)=O)cc1 (centres unmarked) | CA9 | enzyme activity, inhibitor |  | IC50 | 750 nM
CCCCNc1ncc2c(-c3ccc(CN4CCN(C)CC4)cc3)cn([C@H]3CC[C@H](O)CC3)c2n1 | PKN1 | enzyme activity, inhibitor |  | IC50 | 53 nM
Cc1cccnc1C(=O)Nc1ccc(N2C(=O)c3ccccc3C2=O)c(Cl)c1 | Metabotropic glutamate receptor 4 (GRM4, Homo sapiens, UniProt Q14833) | calcium signal, agonist |  | EC50 | > 10000 nM
Cc1cnc(-c2ccc(-c3ccc(NC(=O)Nc4c(F)cc(F)cc4F)cc3F)c3c2C(=O)NC3)[nH]1 | Serine/threonine-protein kinase 26 (STK26, Homo sapiens, UniProt Q9P289) | binding, competition with immobilised ligand |  | Kd | 8.2 nM
Cc1ccc(C)c(OCCCC(C)(C)C(=O)O)c1 | Peroxisome proliferator-activated receptor alpha (Ppara, Mus musculus, UniProt P23204) | reporter gene, agonist, luciferase |  | EC50 | 111000 nM
CNc1cccc2cc(C(=O)Nc3cccc(CC(=O)O)c3)c(=O)[nH]c12 | gyrB | binding, ITC |  | Kd | 37 nM

Compound | target | test | setting | quantity | value
N=C(N)NCCC[C@H](N)C(=O)N[C@@H](Cc1ccccc1)C(=O)NCC(=O)O | Melanocortin receptor 5 | reporter gene, agonist |  | EC50 | > 100000 nM
CN(Cc1ccc(C(=O)O)cc1NC(=O)c1cc2ccccc2[nH]c1=O)C1CCCCC1 | gyrB | binding, ITC |  | Kd | 3900 nM
NS(=O)(=O)c1ccc(NC(=O)COC(=O)c2ccccc2Nc2cccc(C(F)(F)F)c2)cc1 | CA9 | enzyme activity, inhibitor |  | IC50 | 87 nM
N=C(N)NCCC[C@H](NC(=O)[C@H](CC(=O)O)NC(=O)[C@H](Cc1c[nH]c2ccccc12)NC(=O)[C@H](CCCNC(=N)N)NC(=O)[C@H](Cc1ccccc1)NC(=O)[C@@H](N)Cc1c[nH]cn1)C(=O)N[C@@H](Cc1ccccc1)C(=O)O | Melanocortin receptor 5 | reporter gene, agonist |  | EC50 | 1870 nM
CC(C)CCCC(C)N1CCCn2c1nc1c2c(=O)n(C)c(=O)n1C (centres unmarked) | Adora1 | ligand displacement, radioligand | cell membranes | Ki | 7690 nM
O=C(O)c1cccc(NC(=O)c2cc3ccccc3[nH]c2=O)c1 | gyrB | binding, ITC |  | Kd | 7000 nM
CCCCn1c(=O)c2[nH]c(C34CC5CC(CC3C5)C4)nc2n(CCCO)c1=O | Adora1 | ligand displacement, radioligand | cell membranes | Ki | 0.368 nM
CNC(=O)c1cccc2oc(C(=O)NC3CCCN(CC(=O)Nc4ccc(S(N)(=O)=O)cc4)C3)cc12 (centres unmarked) | CA9 | enzyme activity, inhibitor |  | IC50 | 70.8 nM
CC(C)CC(C)N1CCCn2c1nc1c2c(=O)n(C)c(=O)n1C (centres unmarked) | Adora1 | ligand displacement, radioligand | cell membranes | Ki | > 25000 nM
O=S(=O)(NCCNC/C=C/c1ccc(Br)cc1)c1cccc2cnccc12 | PKN1 | enzyme activity, inhibitor |  | IC50 | 155 nM
CSCC[C@H](NC(=O)[C@@H](N)Cc1ccc(O)cc1)C(=O)N[C@@H](Cc1c[nH]cn1)C(=O)N[C@@H](Cc1ccccc1)C(=O)N[C@@H](CCCNC(=N)N)C(=O)N[C@@H](Cc1c[nH]c2ccccc12)C(=O)N[C@@H](Cc1ccccc1)C(=O)O | Melanocortin receptor 5 | reporter gene, agonist |  | EC50 | 1100 nM
CO[C@@]1(NC(=O)C2SC(=C(C(N)=O)C(=O)O)S2)C(=O)N2C(C(=O)O)=C(CSc3nnnn3C)CS[C@@H]21 (some centres unmarked) | Phosphatidylethanolamine-binding protein 1 (Homo sapiens, UniProt P30086) | binding |  | Kd | 35800 nM
CNc1cccc2cc(C(=O)NCc3cccc(C(=O)O)c3)c(=O)[nH]c12 | gyrB | binding, ITC |  | Kd | 390 nM
N=C(N)NCCC[C@H](NC(=O)[C@H](CC(=O)O)NC(=O)[C@H](Cc1c[nH]c2ccccc12)NC(=O)[C@@H](N)CCCNC(=N)N)C(=O)N[C@@H](Cc1ccccc1)C(=O)NCC(=O)O | Melanocortin receptor 5 | reporter gene, agonist |  | EC50 | > 100000 nM
CCCCN1CCCn2c1nc1c2c(=O)n(CCC)c(=O)n1CCC | Adora1 | ligand displacement, radioligand | cell membranes | Ki | 280 nM
N=C(N)NCCC[C@H](NC(=O)[C@H](CC(=O)O)NC(=O)[C@H](Cc1c[nH]c2ccccc12)NC(=O)[C@H](CCCNC(=N)N)NC(=O)[C@@H](N)Cc1ccccc1)C(=O)N[C@@H](Cc1ccccc1)C(=O)NCC(=O)O | Melanocortin receptor 5 | reporter gene, agonist |  | EC50 | 13500 nM
NS(=O)(=O)c1ccc(NC(=S)N2CCN(C(=O)c3ccco3)CC2)cc1 | CA9 | enzyme activity, inhibitor |  | IC50 | 37.2 nM
